Compound activity as filed in PubChem BioAssay.
IDE cell inh – inhibitors of human insulin-degrading enzyme in cells; inhibition, % at 5.59 µM; HEK cells, FAbetaB cleavage, fluorescence polarization; 320,000 compounds, 0.41% hits; P14735; AID 434962;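 active means percent inhibition above the average of all tested compounds plus 3 SD, set per screening campaign, cut at about 16% in these data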;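 further: IDE supplied by intact live HEK cells; FP after avidin binding of uncleaved biotin substrate so inhibition keeps polarization high; 0% = DMSO wells and 100% = 60 µM reference IDE inhibitor Ii1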
Target sequence (P14735 whole entry, looked up): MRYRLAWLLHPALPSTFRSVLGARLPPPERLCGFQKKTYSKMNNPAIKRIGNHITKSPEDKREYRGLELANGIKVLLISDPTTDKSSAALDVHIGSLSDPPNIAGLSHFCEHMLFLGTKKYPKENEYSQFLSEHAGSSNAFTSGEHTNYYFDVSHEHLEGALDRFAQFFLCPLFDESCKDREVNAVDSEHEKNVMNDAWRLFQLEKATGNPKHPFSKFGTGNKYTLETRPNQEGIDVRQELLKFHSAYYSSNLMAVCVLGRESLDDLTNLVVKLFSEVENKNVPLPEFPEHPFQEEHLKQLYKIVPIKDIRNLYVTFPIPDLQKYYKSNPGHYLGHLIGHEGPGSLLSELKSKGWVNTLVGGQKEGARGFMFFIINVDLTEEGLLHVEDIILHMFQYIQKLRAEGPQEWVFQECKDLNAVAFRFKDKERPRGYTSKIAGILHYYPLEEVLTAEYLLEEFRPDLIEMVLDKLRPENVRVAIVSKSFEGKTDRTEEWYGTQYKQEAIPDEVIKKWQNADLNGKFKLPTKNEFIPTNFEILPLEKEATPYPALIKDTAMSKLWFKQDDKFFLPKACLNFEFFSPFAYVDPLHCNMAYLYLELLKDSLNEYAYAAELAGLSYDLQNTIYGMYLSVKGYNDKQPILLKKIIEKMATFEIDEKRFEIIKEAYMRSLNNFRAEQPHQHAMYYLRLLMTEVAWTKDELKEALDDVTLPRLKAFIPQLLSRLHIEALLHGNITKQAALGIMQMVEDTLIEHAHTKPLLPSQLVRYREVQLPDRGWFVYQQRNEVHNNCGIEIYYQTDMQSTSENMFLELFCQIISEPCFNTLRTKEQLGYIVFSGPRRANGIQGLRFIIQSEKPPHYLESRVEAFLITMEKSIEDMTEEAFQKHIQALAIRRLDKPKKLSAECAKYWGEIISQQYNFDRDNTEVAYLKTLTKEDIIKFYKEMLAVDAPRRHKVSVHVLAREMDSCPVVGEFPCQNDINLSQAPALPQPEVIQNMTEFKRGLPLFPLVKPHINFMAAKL
PREPL inh – human PREPL enzyme inhibition; Q4J6C6; recombinant PREPL, fluorescence polarization activity-based probe; inhibition, % at 5.96 µM; 320,000 compounds, 0.68% hits; AID 2751; in the data active means inhibition above about 43%;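 further: 0% = enzyme with DMSO and 100% = wells lacking enzyme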
ASAP1 GAP inh – blocks human ASAP1-stimulated Arf1 GTP hydrolysis | Q9ULH1 | GDP FP detection | inhibition, % at 16.5 µM | 360,000 compounds, 0.19% hits; in the data active means inhibition above about 25%;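 further: 0% = vehicle with enzyme and substrate and 100% = no enzyme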
IDE act – IDE (human) activation, cell-based; 340,000 compounds, 0.073% hits; HEK cells, FAbeta-B cleavage, fluorescence polarization; 0% vehicle, 100% cell-free pure enzyme wells; activation, % at 5.96 µM;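 active means activation above the mean of all tested compounds plus 3 SD, set per screening campaign, cut at about 17% in these data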
ARFGAP1 inh – inhibits rat ARF GTPase activating protein 1. 360,000 compounds, 0.26% hits. Arfgap1-stimulated ARF1 GTP hydrolysis, GDP FP detection. inhibition, % at 16.5 µM. AID 651572. Q62848;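 active means inhibition above a per-plate limit, mean inhibition of low control wells plus 3 SD, cut at about 25% in these data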;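 further: 0% = DMSO wells with enzyme and 100% = wells lacking Arfgap1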
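System: truncated rat Arfgap1 GAP domain / Benchmarks: high control wells lacking Arfgap1, low control full reaction with DMSO / Times: compound-enzyme preincubation 20 min, reaction 120 min, detection 60 min, 25 °C / Repeats: one replicate per compound / Also added: human ARF1(Δ1-17)-GTP substrate / Measured by: Tracer-displacement fluorescence polarization with EDTA stop, 620/688 nm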
IDE inh confirm – cellular human IDE inhibition, confirmation; shares compounds with IDE cell inh; HEK cells, FAbetaB cleavage, fluorescence polarization; inhibition, % at 5.59 µM; 1,200 compounds, 51% hits; AID 435028;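 active means mean inhibition across triplicate wells above the cutoff set by the earlier primary insulin-degrading enzyme screen, cut at about 16% in these data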;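 further: 0% = DMSO wells and 100% = 60 µM reference IDE inhibitor Ii1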
HEK293 tox – kills HEK cells in IDE inhibitor counter-screen; shares compounds with IDE cell inh; HEK293 cytotoxicity, ATP luminescence; inhibition, % at 5.59 µM; 1,200 compounds, 28% hits; in the data active means inhibition above about 22%;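 further: 0% = vehicle wells and 100% = reference cytotoxic drug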
The depositor's hits bear a star; nt = no result given. A selection: hits, their analogues and other compounds. The true share with any hit is near 1.2%.

SMILES | IDE cell inh | PREPL inh | ASAP1 GAP inh | IDE act | ARFGAP1 inh | IDE inh confirm | HEK293 tox
CN(C)c1ccc(CC(=O)N2CCCC(c3cc(C(=O)Nc4ccc(F)c(Cl)c4)no3)C2)cc1 (configuration not stated) | nt | nt | 0 | nt | 10 | nt | nt
COc1ccc(CCNC(=O)c2ccc(Cl)c(S(=O)(=O)N(C)c3ccccc3)c2)cc1 | 18* | 0 | 1 | -8 | 11 | 4 | 34*
CC(=O)NC(c1cccs1)c1cc([N+](=O)[O-])c2cccnc2c1O (configuration not stated) | 27* | 25 | 1 | 7 | 6 | 6 | 27*
COc1ccc(/C=N/NC(=O)c2ccccc2OC)cc1COc1ccccc1[N+](=O)[O-] | -3 | -29 | 6 | 2 | 3 | nt | nt
Cn1cccc1/C=C1\CCC/C(=C\c2cccn2C)C1=O | 71* | -18 | 6 | -74 | 13 | 118* | 23*
Cc1ncc([N+](=O)[O-])n1CC(=O)N/N=C/c1ccc(F)cc1 | 5 | 9 | 4 | -2 | -1 | nt | nt
O=C(O)c1ccc(/C=C/c2ccc3cccc(O)c3n2)cc1 | nt | nt | 11 | 0 | -5 | nt | nt
Cc1cccc(N=Cc2[nH]c3ccc(Br)c(Cl)c3c2O)c1 | 22* | -7 | 11 | -28 | 2 | 23* | 11
Cc1sc2ncnc(NC3CCN(Cc4ccccc4)CC3)c2c1C | 2 | 10 | -6 | -4 | -7 | nt | nt
Clc1ccc(C[n+]2csc3ccccc32)cc1 | 20* | -10 | -10 | -24 | -10 | 10 | 12
CC(=O)Nc1ccc(S(=O)(=O)N2CCN(C(=O)C(=O)c3cccc(C(F)(F)F)c3)CC2)cc1 | nt | nt | -3 | nt | -9 | nt | nt
c1ccc2c(c1)[nH]c1c(N3CCCC3)ncnc12 | 16* | 10 | -8 | -12 | 8 | 10 | 49*
C=CCN(CC=C)CCOc1ccc(C)cc1[N+](=O)[O-] | 3 | -2 | -3 | 3 | -1 | nt | nt
COc1ccc2c(Cl)c(C(=O)N/N=C3\CCCC(=O)C3)sc2c1 | 22* | 2 | -8 | -18 | -9 | 31* | 11
CC(C)NC(=O)NC(=O)COC(=O)c1cccc(OC(F)F)c1 | 14 | -1 | 7 | 3 | 5 | nt | nt
Cn1nc(C(=O)Nc2ccc(-n3cnnn3)cc2)c2ccccc2c1=O | 2 | 17 | 12 | -1 | 7 | nt | nt
COCc1[nH]nc2c1C(c1ccc(F)cc1)N(Cc1ccccc1)C2=O (configuration not stated) | nt | nt | -11 | nt | -20 | nt | nt
C=CCN(C(=O)COC(=O)c1cc[n+]([O-])cc1)c1nc(-c2ccccc2)cs1 | 35* | 9 | -8 | -26 | -10 | 34* | 3
CCOc1cc(/C=C2\SC(=S)N(NS(=O)(=O)c3ccccc3)C2=O)ccc1O | 39* | -153 | -5 | -36 | -17 | 109* | 3
CS(=O)(=O)Oc1ccc2c(c1)O/C(=C\C=C\c1ccccc1)C2=O | 33* | -8 | -14 | -11 | 0 | 18* | 16
CCCC[n+]1c(C)sc2cc(OC)ccc21 | 18* | 11 | 10 | -2 | 3 | 6 | 5
CC(OC(=O)/C(C#N)=C/c1ccc(N(C)C)cc1)C(=O)N(C)c1ccccc1 (configuration not stated) | 16* | -22 | 17 | -26 | -13 | 31* | 12
CN(C)c1ccc(/C=C2\SC(=S)N(Nc3ncc(C(F)(F)F)cc3Cl)C2=O)cc1 | 49* | -22 | 13 | -155 | 12 | 130* | 10
CCc1ccc(NC(=O)C2CCN(S(=O)(=O)c3ccc4c(c3)CC(C)N4C(C)=O)CC2)cc1 (configuration not stated) | 4 | -1 | 13 | -11 | 6 | nt | nt
CC(=O)c1cc(NC(=O)c2ccc(Cl)cc2)c(=O)oc1/C=C/N(C)C | 17* | 14 | -2 | -43 | -4 | 54* | 12
SMILES | IDE cell inh | PREPL inh | ASAP1 GAP inh | IDE act | ARFGAP1 inh | IDE inh confirm | HEK293 tox
COc1ccc(C)cc1NC(=O)CN1CCN(C/C=C/c2ccccc2)CC1 | 3 | 5 | -13 | 7 | -4 | nt | nt
COc1ccc2c(c1)c(/C=C/c1cc[n+](C)cc1)cn2C | 27* | 20 | 5 | -19 | -1 | 47* | 44*
Cc1cccc(Cl)c1NC(=O)N1CCN(c2ccnc3cc(Cl)ccc23)CC1 | 24* | -4 | -1 | -24 | 3 | 11 | 21
COc1cccc(C(=O)NNC(=O)c2sccc2-n2cccc2)c1 | 6 | 13 | -3 | 3 | -1 | nt | nt
Cc1ccc(/C=N/NC(=O)c2ccc(Cn3cc([N+](=O)[O-])cn3)o2)cc1 | 5 | 16 | 0 | 6 | 2 | nt | nt
COc1c(/C=N/NC(N)=S)c(C)nn1-c1ccccc1 | 22* | -2 | -2 | -10 | 2 | 3 | 11
CCN(CC)S(=O)(=O)c1ccc(OC)c(NC(=O)c2cc([N+](=O)[O-])ccc2N2CCOCC2)c1 | nt | nt | 7 | nt | 8 | nt | nt
Cc1c(C(=O)OCC(=O)N(C)c2ccccc2)oc2ccccc12 | 0 | 10 | -5 | -1 | 1 | nt | nt
COc1cc2nc(N(CCN(C)C)C(=O)c3ccc4ccccc4c3)sc2cc1OC | 6 | 18 | nt | 0 | nt | nt | nt
Cc1cc(C)c([N+](=O)[O-])cc1NCC(=O)N1CCN(c2ccccc2)CC1 | 22* | 21 | -3 | -10 | 9 | 7 | 3
CC(NC(=O)CN(C)S(=O)(=O)c1cccc2nsnc12)c1ccccc1 (configuration not stated) | 5 | 9 | 0 | -3 | 0 | nt | nt
Cc1ccc(OCCn2cnc3cc([N+](=O)[O-])ccc3c2=O)cc1 | 1 | 28 | 10 | 1 | -3 | nt | nt
COc1cc(/C=C(\C#N)c2[nH]nc(N)c2C#N)cc(OC)c1O | 84* | 16 | 19 | -73 | 1 | 166* | 9
CC(=O)c1ccc(NCC(=O)N2CCN(c3ccccc3)CC2)cc1 | 21* | 42 | 12 | -17 | -1 | 7 | 9
Cn1cc(C2=C(c3ccc(Cl)cc3Cl)C(=O)NC2=O)c2ccccc21 | 33* | -121 | -7 | -56 | -6 | 60* | -1
COc1ccc(CC(=O)NCC(=O)Nc2ccccc2Br)cc1 | 6 | 10 | 7 | 2 | 6 | nt | nt
O=C(CSc1ccsc1[N+](=O)[O-])N1CCN(c2ccc(Cl)cc2)CC1 | 25* | 44* | -9 | -12 | 8 | 5 | 16
